Assay [1] concerns the target Serine/threonine-protein kinase PAK 5 (Homo sapiens) (UniProt Q9P286). The experiment in a line: Inhibition of human recombinant PAK5 at 40 nM in presence of ATP by radiometric assay relative to control.
The target of assay [2] is Proto-oncogene tyrosine-protein kinase Src (Homo sapiens) (UniProt P12931). The experiment in a line: Inhibition of human recombinant SRC at 500 nM in presence of ATP by radiometric assay relative to control.
The target in assay [3] is Serine/threonine-protein kinase 4 (Homo sapiens) (UniProt Q13043). The experiment in a line: Inhibition of human recombinant MST1 at 500 nM related to control ULK1.
Assay [4] deals with Dual specificity protein kinase CLK4 (Homo sapiens) (UniProt Q9HAZ1). The experiment in a line: Inhibition of human recombinant CLK4 at 500 nM related to control ULK1.
Assay [5] concerns the target T1, G protein-coupled receptor kinase 3 (Homo sapiens) (UniProt P35626).
T1 sequence (whole entry): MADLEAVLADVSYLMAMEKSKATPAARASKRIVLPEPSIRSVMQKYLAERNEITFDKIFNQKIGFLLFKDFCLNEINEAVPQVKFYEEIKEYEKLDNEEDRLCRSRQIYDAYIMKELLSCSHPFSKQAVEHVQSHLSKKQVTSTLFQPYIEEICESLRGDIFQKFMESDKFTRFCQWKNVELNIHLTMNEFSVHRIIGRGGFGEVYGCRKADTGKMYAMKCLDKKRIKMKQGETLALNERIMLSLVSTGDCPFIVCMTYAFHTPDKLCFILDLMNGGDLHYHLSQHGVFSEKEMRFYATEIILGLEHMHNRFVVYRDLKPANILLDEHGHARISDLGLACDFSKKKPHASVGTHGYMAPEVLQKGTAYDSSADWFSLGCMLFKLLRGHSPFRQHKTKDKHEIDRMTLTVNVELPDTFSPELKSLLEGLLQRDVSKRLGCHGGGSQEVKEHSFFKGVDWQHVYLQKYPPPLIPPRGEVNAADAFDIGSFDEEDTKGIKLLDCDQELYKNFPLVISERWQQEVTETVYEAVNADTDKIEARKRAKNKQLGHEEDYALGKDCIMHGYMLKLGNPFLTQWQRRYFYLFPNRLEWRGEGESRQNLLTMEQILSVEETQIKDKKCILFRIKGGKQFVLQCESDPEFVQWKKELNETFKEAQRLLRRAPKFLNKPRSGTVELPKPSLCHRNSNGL
The experiment in a line: Inhibition of human recombinant BARK2 at 500 nM in presence of ATP by radiometric assay relative to control. In short, it runs like this:
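Part of a radiometric in vitro activity panel of 327 recombinant human kinases. Each kinase was tested in duplicate at one inhibitor concentration. Activity remaining was expressed as a percentage of the vehicle control, and percent inhibition was taken as 100 minus that value.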

Assay [6] addresses Cyclin-dependent kinase 2 (Homo sapiens) (UniProt P24941). The experiment in a line: Inhibition of human recombinant CDK2 at 500 nM related to control ULK1.
For assay [7], the target named is T2, TGF-beta receptor type-1 (Homo sapiens) (UniProt P36897).
T2 sequence (whole entry): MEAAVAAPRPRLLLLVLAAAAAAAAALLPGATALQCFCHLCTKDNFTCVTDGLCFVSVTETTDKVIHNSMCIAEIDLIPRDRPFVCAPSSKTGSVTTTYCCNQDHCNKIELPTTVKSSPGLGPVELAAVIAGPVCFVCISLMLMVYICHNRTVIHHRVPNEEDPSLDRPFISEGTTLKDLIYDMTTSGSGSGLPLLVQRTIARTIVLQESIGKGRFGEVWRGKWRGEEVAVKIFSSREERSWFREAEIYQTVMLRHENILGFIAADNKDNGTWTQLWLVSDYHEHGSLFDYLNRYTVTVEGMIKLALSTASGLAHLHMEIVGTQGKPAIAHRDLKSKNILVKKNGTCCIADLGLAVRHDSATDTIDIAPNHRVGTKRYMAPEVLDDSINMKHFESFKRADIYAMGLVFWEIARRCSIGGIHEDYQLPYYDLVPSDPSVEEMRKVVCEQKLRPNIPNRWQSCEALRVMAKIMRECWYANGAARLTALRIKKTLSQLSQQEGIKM
The experiment in a line: Inhibition of human recombinant TGFbR1 at 15 nM related to control ULK1.

Assay [8] deals with T3, Mitogen-activated protein kinase kinase kinase 3 (Homo sapiens) (UniProt Q99759).
T3 sequence (whole entry): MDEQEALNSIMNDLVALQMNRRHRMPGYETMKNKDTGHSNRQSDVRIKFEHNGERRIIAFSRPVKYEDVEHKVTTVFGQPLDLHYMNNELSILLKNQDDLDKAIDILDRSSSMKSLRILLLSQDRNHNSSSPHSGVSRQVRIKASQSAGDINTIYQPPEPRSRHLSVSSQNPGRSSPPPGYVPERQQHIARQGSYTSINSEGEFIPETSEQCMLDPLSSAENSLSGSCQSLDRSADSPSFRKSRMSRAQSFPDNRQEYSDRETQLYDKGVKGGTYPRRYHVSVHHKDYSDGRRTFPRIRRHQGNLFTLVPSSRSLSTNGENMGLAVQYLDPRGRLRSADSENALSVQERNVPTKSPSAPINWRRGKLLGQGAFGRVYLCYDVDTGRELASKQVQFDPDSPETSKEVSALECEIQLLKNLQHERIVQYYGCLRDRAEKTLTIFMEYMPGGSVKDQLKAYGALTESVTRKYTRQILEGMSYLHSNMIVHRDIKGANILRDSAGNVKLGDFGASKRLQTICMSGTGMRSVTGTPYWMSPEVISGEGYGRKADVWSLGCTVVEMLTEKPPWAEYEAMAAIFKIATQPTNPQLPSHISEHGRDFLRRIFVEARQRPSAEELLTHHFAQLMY
The experiment in a line: Inhibition of human recombinant MAP3K3 at 15 nM related to control ULK1.

The target of assay [9] is RAF proto-oncogene serine/threonine-protein kinase (Homo sapiens) (UniProt P04049). The experiment in a line: Inhibition of human recombinant RAF1 at 15 nM related to control ULK1.
The target in assay [10] is DNA-PK/Ku70/Ku85 (Homo sapiens) (UniProt P78527+P12956+P13010). The experiment in a line: Inhibition of human recombinant DNAPK at 15 nM in presence of ATP by radiometric assay relative to control. Type of assay: protein-complex assay.

The source of these data is ChEMBL document CHEMBL5653631, “A Potent and Selective ULK1 Inhibitor Suppresses Autophagy and Sensitizes Cancer Cells to Nutrient Stress” (iScience, 2018).

Each structure is given as a SMILES string.

As usually defined, the inhibition is the relative decrease from the control value, in per cent.

Chain of Serine/threonine-protein kinase PAK 5 (Homo sapiens) (Q9P286 whole entry, looked up): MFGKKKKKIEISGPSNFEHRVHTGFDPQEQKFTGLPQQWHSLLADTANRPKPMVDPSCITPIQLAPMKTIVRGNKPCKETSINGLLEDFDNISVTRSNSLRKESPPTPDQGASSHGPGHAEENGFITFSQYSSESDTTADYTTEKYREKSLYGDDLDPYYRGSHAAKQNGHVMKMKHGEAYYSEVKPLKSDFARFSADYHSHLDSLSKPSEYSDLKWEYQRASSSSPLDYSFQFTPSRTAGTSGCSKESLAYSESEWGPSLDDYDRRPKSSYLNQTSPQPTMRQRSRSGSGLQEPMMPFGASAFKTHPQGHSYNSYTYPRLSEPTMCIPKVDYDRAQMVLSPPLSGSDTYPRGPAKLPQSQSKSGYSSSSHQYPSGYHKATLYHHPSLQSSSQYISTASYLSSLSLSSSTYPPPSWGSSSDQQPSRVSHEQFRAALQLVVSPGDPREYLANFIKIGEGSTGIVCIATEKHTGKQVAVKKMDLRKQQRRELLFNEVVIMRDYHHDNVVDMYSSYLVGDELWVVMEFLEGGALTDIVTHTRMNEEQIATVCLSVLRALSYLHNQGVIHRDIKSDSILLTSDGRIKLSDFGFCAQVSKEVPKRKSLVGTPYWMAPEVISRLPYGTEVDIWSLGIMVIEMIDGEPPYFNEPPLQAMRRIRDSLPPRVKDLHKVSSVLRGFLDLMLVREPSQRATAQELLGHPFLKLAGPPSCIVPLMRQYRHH
Chain of Proto-oncogene tyrosine-protein kinase Src (Homo sapiens) (P12931 2-536 limits assumed): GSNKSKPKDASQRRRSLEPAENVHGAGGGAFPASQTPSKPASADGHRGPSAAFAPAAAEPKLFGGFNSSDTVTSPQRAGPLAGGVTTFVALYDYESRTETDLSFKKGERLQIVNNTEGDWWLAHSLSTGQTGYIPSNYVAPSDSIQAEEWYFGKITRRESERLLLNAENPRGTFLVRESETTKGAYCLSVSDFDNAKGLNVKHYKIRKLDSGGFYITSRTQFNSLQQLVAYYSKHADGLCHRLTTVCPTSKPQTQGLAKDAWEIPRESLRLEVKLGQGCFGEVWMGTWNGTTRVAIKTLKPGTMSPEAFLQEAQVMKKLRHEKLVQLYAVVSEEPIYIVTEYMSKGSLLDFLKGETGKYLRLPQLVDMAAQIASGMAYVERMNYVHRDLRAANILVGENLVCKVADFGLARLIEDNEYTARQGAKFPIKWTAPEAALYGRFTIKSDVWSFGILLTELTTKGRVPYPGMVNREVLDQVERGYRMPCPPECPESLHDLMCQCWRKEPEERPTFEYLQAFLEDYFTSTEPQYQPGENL
Chain of Serine/threonine-protein kinase 4 (Homo sapiens) (Q13043 whole entry, looked up): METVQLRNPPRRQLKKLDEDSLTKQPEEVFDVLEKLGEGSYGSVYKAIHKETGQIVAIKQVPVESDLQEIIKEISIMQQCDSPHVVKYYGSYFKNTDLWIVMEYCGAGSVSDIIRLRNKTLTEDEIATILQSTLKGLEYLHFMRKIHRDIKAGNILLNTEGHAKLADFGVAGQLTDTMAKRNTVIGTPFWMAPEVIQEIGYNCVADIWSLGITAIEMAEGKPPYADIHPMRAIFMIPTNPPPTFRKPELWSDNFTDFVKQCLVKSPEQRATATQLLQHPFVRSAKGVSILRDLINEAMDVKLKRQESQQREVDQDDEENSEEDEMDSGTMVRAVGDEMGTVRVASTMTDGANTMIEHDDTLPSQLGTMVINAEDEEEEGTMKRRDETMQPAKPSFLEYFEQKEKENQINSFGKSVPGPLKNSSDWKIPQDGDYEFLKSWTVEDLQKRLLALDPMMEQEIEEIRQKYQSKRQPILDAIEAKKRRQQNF
Chain of RAF proto-oncogene serine/threonine-protein kinase (Homo sapiens) (P04049 whole entry): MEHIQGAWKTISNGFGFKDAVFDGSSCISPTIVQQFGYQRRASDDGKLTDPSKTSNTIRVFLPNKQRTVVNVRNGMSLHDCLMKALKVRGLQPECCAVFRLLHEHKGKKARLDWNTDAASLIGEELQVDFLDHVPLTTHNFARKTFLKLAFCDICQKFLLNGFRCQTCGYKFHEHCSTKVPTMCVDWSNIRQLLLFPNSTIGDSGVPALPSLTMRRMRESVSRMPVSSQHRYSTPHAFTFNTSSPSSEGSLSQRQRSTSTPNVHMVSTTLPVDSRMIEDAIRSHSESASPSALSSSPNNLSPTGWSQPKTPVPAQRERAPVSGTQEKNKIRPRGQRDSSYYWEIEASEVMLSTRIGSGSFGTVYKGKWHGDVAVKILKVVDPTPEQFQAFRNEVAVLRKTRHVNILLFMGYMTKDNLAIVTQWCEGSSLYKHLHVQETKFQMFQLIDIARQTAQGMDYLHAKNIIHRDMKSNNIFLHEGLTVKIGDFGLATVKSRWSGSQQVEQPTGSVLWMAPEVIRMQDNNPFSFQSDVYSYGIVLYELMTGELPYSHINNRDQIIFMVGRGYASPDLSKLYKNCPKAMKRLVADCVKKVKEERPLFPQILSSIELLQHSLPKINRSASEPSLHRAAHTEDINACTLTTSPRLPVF
Chain of Dual specificity protein kinase CLK4 (Homo sapiens) (Q9HAZ1 whole entry, looked up): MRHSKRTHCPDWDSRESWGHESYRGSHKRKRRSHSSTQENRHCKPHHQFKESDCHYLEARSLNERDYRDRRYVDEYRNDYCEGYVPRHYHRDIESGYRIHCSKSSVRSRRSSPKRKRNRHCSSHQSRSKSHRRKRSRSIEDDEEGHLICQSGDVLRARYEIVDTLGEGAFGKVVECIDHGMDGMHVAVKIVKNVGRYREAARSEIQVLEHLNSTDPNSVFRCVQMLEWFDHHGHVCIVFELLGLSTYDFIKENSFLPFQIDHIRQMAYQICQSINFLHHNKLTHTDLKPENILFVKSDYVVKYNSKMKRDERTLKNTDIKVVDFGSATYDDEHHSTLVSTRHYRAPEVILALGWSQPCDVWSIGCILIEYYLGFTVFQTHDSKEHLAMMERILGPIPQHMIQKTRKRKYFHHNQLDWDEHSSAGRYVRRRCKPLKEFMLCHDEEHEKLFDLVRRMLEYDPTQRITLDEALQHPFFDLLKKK

With `O=C(N[C@@H](C1CC1)C(F)(F)F)c1cc(-c2cnn3cc(-c4ccc(F)cc4)cnc23)cs1`, the inhibition in assay [1] is 0%.
For the molecule `CNC(=O)c1ccccc1Oc1nc(Nc2cc(OC)c(OC)c(OC)c2)ncc1Br`, the figures for the inhibition in assay [2] and in [5] were 19% and 7%, respectively. Besides, the fold change (FC) in assay [3] came out at 0; in assay [4] it was 0.11; in [6], 0.05.
With `CC(C)[C@H](NC(=O)c1cc(-c2cnn3cc(-c4ccc(OCCN5CCCCC5)cc4)cnc23)cs1)C(F)(F)F`, the fold change (FC) amounted to 0.05 in [7], 0.03 in assay [8] and 0.09 in assay [9]. The inhibition in assay [10] is 0%.
